Data: ChEMBL document CHEMBL3352527, “Phosphorus-nitrogen compounds. Part 29. Syntheses, crystal structures, spectroscopic and stereogenic properties, electrochemical investigations, antituberculosis, antimicrobial and cytotoxic activities and DNA interactions of ansa-spiro-ansa cyclotetraphosphazenes” (2014)
Activity calls are given as the source filed them. No cut-off for these calls is given here.

Legend:
[1] = tested on: Escherichia coli; assay: Antimicrobial activity against Escherichia coli ATCC 25922 after 18 hrs by agar well diffusion assay; type: functional
In short: (§1)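 Bacteria were grown to exponential phase in nutrient broth at 37 °C for 18 h and adjusted to 10^8 cfu/mL against McFarland density. The culture suspension was mixed into the medium and poured into plates with 6.0 mm wells. Each well received 50 of the compound solution in DMSO. Inhibition zone diameter was read in mm; the value is the mean of three experiments.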

[2] = tested on: Bacillus cereus; assay: Antimicrobial activity against Bacillus cereus NRRL-B-3711 after 18 hrs by agar well diffusion assay; type: functional; in short: as §1
[3] = tested on: Bacillus spizizenii; assay: Antimicrobial activity against Bacillus subtilis ATCC 6633 after 18 hrs by agar well diffusion assay; type: functional; in short: as §1
[4] = tested on: Escherichia coli; assay: Binding affinity to Escherichia coli pBR322 plasmid DNA assessed as retardation of electrophoretic migration of supercoiled form I DNA at 312 to 5000 uM after 24 hrs by agarose gel electrophoresis
In short: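 pBR322 plasmid DNA was incubated with the compounds at 37 °C for 24 h in the dark. Mixtures were run on a 1% agarose gel in TAE buffer (pH 8.0) for 3 h at 60 V. Mobility of supercoiled form I and nicked form II DNA was compared with untreated plasmid.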

[5] = tested on: MCF7; assay: Cytotoxicity against human MCF7 cells assessed as reduction in cell viability at 1 mg/ml after 24 hrs by MTT assay; type: functional
In short: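 Cells were exposed to compounds for 24 h, then to MTT for 4 h. Formazan was dissolved in DMSO and absorbance read at 540 nm. Relative viability (%) was determined, with cisplatin as positive control.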

[6] = tested on: Bacillus spizizenii; assay: Antimicrobial activity against Bacillus subtilis ATCC 6633 at 2500 uM after 18 hrs by agar well diffusion assay; type: functional; conditions: ATCC 6633, 18 h, read-out: DIZ; in short: as §1
[7] = tested on: Pseudomonas aeruginosa; assay: Antimicrobial activity against Pseudomonas aeruginosa ATCC 27853 at 10 ug after 18 hrs by agar well diffusion assay; type: functional; conditions: ATCC 27853, 18 h, read-out: DIZ
In short: (§2)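 Agar-well diffusion with ampicillin and chloramphenicol as reference antibacterials. Bacteria were grown to exponential phase in nutrient broth at 37 °C for 18 h and adjusted to 10^8 cfu/mL against McFarland density. The suspension was mixed into medium and poured into plates, and 6.0 mm wells were cut. After incubation, inhibition zone diameter was read in mm. Values are the mean of three experiments.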

[8] = tested on: Staphylococcus aureus; assay: Antimicrobial activity against Staphylococcus aureus ATCC 25923 at 10 ug after 18 hrs by agar well diffusion assay; type: functional; conditions: ATCC 25923, 18 h, read-out: DIZ; in short: as §2
[9] = tested on: Escherichia coli; assay: Antimicrobial activity against Escherichia coli ATCC 25922 at 10 ug after 18 hrs by agar well diffusion assay; type: functional; conditions: ATCC 25922, 18 h, read-out: DIZ; in short: as §2
[10] = tested on: Escherichia coli; assay: Antimicrobial activity against Escherichia coli ATCC 35218 at 10 ug after 18 hrs by agar well diffusion assay; type: functional, organism-based
[11] = tested on: Bacillus spizizenii; assay: Antimicrobial activity against Bacillus subtilis ATCC 6633 at 10 ug after 18 hrs by agar well diffusion assay; type: functional; conditions: ATCC 6633, 18 h, read-out: DIZ; in short: as §2
[12] = tested on: Bacillus cereus; assay: Antimicrobial activity against Bacillus cereus NRRL-B-3711 at 10 ug after 18 hrs by agar well diffusion assay; type: functional; conditions: NRRL-B-3711, 18 h, read-out: DIZ; in short: as §2
[13] = tested on: Staphylococcus aureus; assay: Antimicrobial activity against Staphylococcus aureus ATCC 25923 at 30 ug after 18 hrs by agar well diffusion assay; type: functional; conditions: ATCC 25923, 18 h, read-out: DIZ; in short: as §2
[14] = tested on: Bacillus cereus; assay: Antimicrobial activity against Bacillus cereus NRRL-B-3711 at 30 ug after 18 hrs by agar well diffusion assay; type: functional; conditions: NRRL-B-3711, 18 h, read-out: DIZ; in short: as §2
[15] = tested on: Bacillus spizizenii; assay: Antimicrobial activity against Bacillus subtilis ATCC 6633 at 30 ug after 18 hrs by agar well diffusion assay; type: functional; conditions: ATCC 6633, 18 h, read-out: DIZ; in short: as §2
[16] = tested on: Escherichia coli; assay: Antimicrobial activity against Escherichia coli ATCC 25922 at 30 ug after 18 hrs by agar well diffusion assay; type: functional; conditions: ATCC 25922, 18 h, read-out: DIZ; in short: as §2
[17] = tested on: Escherichia coli; assay: Antimicrobial activity against Escherichia coli ATCC 35218 at 30 ug after 18 hrs by agar well diffusion assay; type: functional; conditions: ATCC 35218, 18 h, read-out: DIZ; in short: as §2
[18] = tested on: Pseudomonas aeruginosa; assay: Antimicrobial activity against Pseudomonas aeruginosa ATCC 27853 at 30 ug after 18 hrs by agar well diffusion assay; type: functional; conditions: ATCC 27853, 18 h, read-out: DIZ; in short: as §2
[19] = tested on: Candida tropicalis; assay: Antimicrobial activity against Candida tropicalis ATCC 13803 at 50 ug after 18 hrs by agar well diffusion assay; type: functional; conditions: ATCC 13803, 18 h, read-out: DIZ
[20] = tested on: Candida albicans; assay: Antimicrobial activity against Candida albicans ATCC 10231 at 50 ug after 18 hrs by agar well diffusion assay; type: functional; conditions: ATCC 10231, 18 h, read-out: DIZ

C1CC2(CCN1)OCCO2
diameter of the inhibition zone (DIZ) [1]: 11 mm
diameter of the inhibition zone (DIZ) [2]: 13 mm
diameter of the inhibition zone (DIZ) [3]: 12 mm

[K+].[K+].[O-]c1ccccc1CNCCCNCc1ccccc1[O-]
diameter of the inhibition zone (DIZ) [1]: 10.3 mm
diameter of the inhibition zone (DIZ) [2]: 11 mm

Cl[P@@]12=NP34=N[P@](Cl)(=NP(N5CCCCC5)(N5CCCCC5)=N1)Oc1ccccc1CN3CCN4Cc1ccccc1O2 (mixture of isomers)
Activity [4]: Active
Activity [5]: 40%

Cl[P@@]12=NP34=N[P@](Cl)(=NP(N5CCC6(CC5)OCCO6)(N5CCC6(CC5)OCCO6)=N1)Oc1ccccc1CN3CCCN4Cc1ccccc1O2 (mixture of isomers)
Activity [5]: inactive

ClP12=NP34=N[P@](Cl)(=NP(N5CCCCC5)(N5CCCCC5)=N1)Oc1ccccc1CN3CCCN4Cc1ccccc1O2 (single isomer, unassigned)
zone of inhibition at 2500 µM [6]: 9 mm
Activity [4]: Active
Activity [5]: 40%

ClP12=NP34=NP(Cl)(=NP(N5CCC6(CC5)OCCO6)(N5CCC6(CC5)OCCO6)=N1)Oc1ccccc1CN3CCCN4Cc1ccccc1O2 (single isomer, unassigned)
zone of inhibition at 2500 µM [6]: 7 mm
Activity [5]: inactive

ClP12=NP(N3CCC4(CC3)OCCO4)(N3CCC4(CC3)OCCO4)=N[P@@]3(Cl)=N[P@]4(=N1)N(CCN4Cc1ccccc1O3)Cc1ccccc1O2 (single isomer, unassigned)
Activity [5]: inactive

ClP12=NP34=N[P@](Cl)(=NP(N5CCC6(CC5)OCCO6)(N5CCC6(CC5)OCCO6)=N1)Oc1ccccc1CN3CCN4Cc1ccccc1O2 (single isomer, unassigned)
Activity [5]: inactive

CC1(C)S[C@@H]2[C@H](NC(=O)[C@H](N)c3ccccc3)C(=O)N2[C@H]1C(=O)O [AMPICILLIN]
zone of inhibition at 10 µg/disc [7]: 28 mm
zone of inhibition at 10 µg/disc [8]: 35 mm
zone of inhibition at 10 µg/disc [9]: 20.3 mm
diameter of the inhibition zone (DIZ) [10]: inactive
zone of inhibition at 10 µg/disc [11]: 30.3 mm
zone of inhibition at 10 µg/disc [12]: 10 mm

O=C(N[C@H](CO)[C@H](O)c1ccc([N+](=O)[O-])cc1)C(Cl)Cl [CHLORAMPHENICOL]
zone of inhibition at 30 µg/disc [13]: 29.6 mm
zone of inhibition at 30 µg/disc [14]: 23.4 mm
zone of inhibition at 30 µg/disc [15]: 31 mm
zone of inhibition at 30 µg/disc [16]: 26.6 mm
zone of inhibition at 30 µg/disc [17]: 10.5 mm
zone of inhibition at 30 µg/disc [18]: 21.9 mm

CC(=O)N1CCN(c2ccc(OCC3COC(Cn4ccnc4)(c4ccc(Cl)cc4Cl)O3)cc2)CC1 (stereo unspecified) [KETOCONAZOLE]
zone of inhibition at 50 µg/disc [19]: 29 mm
zone of inhibition at 50 µg/disc [20]: 30 mm

C1CCNCC1 [PIPERIDINE]
diameter of the inhibition zone (DIZ) [1]: 11 mm
diameter of the inhibition zone (DIZ) [2]: 13 mm
